Test results published in ChEMBL document CHEMBL1649273, “In vivo activity of a novel anti-methicillin-resistant Staphylococcus aureus cephalosporin, ceftaroline, against vancomycin-susceptible and -resistant Enterococcus faecalis strains in a rabbit endocarditis model: a comparative study with linezolid and vancomycin” (2009).
Active and inactive are the calls of the source. No cut-off for these calls is given here.

Tests used:
[1] = test system: Enterococcus faecalis; assay: Antibacterial activity against vancomycin-susceptible Enterococcus faecalis EF 12704 infected in New Zealand White rabbit assessed as log reduction of bacterial count in aortic valve vegetations at 10 mg/kg, administered through ear vein every 12 hrs for 4 days; type: functional
How it was run: (§1)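 New Zealand White rabbits were anesthetized and given left-ventricular catheters. Endocarditis was induced 24 h later with 10^8 CFU E. faecalis. From 24 h post-inoculation, drug was given via the marginal ear vein by computer-controlled pump, simulating human pharmacokinetics of 600 mg every 12 h (10 mg/kg/12 h). After 4 days, aortic vegetations were excised, weighed, homogenized in 0.5 ml saline and cultured quantitatively on agar for 24 h at 37°C.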

[2] = test system: Enterococcus faecalis; assay: Antibacterial activity against vancomycin-susceptible Enterococcus faecalis EF 12704 infected in New Zealand White rabbit assessed as reduction of bacterial count in aortic valve vegetations at 10 mg/kg, administered through ear vein every 12 hrs for 4 days (reference value: 8.56 +/- 0.74 CFU/g); type: functional; how it was run: as §1
[3] = test system: Enterococcus faecalis; assay: Antibacterial activity against vancomycin-susceptible Enterococcus faecalis EF 12704 assessed as log reduction in bacterial count at 12 mg/l after 24 hrs by time kill assay; type: functional
How it was run: (§2)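 Time-kill experiments used an inoculum of 5 × 10^6 CFU/ml, with bacterial counts followed over 24 h.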

[4] = test system: Enterococcus faecalis; assay: Antibacterial activity against vancomycin-susceptible Enterococcus faecalis EF 12704 assessed as bactericidal activity at 25 mg/l after 24 hrs by time kill assay; type: functional, organism-based; how it was run: as §2
[5] = test system: Enterococcus faecalis; assay: Antibacterial activity against vancomycin-resistant Enterococcus faecalis EF NJ1 assessed as bactericidal activity at 25 mg/l after 24 hrs by time kill assay; type: functional, organism-based; how it was run: as §2
[6] = test system: Enterococcus faecalis; assay: Antibacterial activity against vancomycin-resistant Enterococcus faecalis EF NJ1 infected in New Zealand White rabbit assessed as log reduction of bacterial count in aortic valve vegetations at 10 mg/kg, administered through ear vein every 12 hrs for 4 days; type: functional; how it was run: as §1
[7] = test system: Enterococcus faecalis; assay: Antibacterial activity against vancomycin-susceptible Enterococcus faecalis EF 12704 infected in New Zealand White rabbit assessed as reduction of bacterial count in aortic valve vegetations administered through ear vein every 12 hrs for 4 days (reference value: 8.56 +/- 0.74 CFU/g); type: functional
[8] = test system: Enterococcus faecalis; assay: Antibacterial activity against vancomycin-resistant Enterococcus faecalis EF NJ1 infected in New Zealand White rabbit assessed as reduction of bacterial count in aortic valve vegetations administered through ear vein every 12 hrs for 4 days (reference value: 8.60 +/- 0.54 CFU/g); type: functional

| Compound | log10CFU/g [1] | log10CFU/g [2] | log10CFU/ml [3] | Activity [4] | Activity [5] | log10CFU/g [6] | log10CFU/g [7] | log10CFU/g [8] |
| --- | --- | --- | --- | --- | --- | --- | --- | --- |
| CC(=O)NC[C@H]1CN(c2ccc(N3CCOCC3)c(F)c2)C(=O)O1 [LINEZOLID] | >3 | 6.88 | 1 |  |  |  |  |  |
| CN[C@H](CC(C)C)C(=O)N[C@H]1C(=O)N[C@@H](CC(N)=O)C(=O)N[C@H]2C(=O)N[C@H]3C(=O)N[C@H](C(=O)N[C@H](C(=O)O)c4cc(O)cc(O)c4-c4cc3ccc4O)[C@H](O)c3ccc(c(Cl)c3)Oc3cc2cc(c3O[C@@H]2O[C@H](CO)[C@@H](O)[C@H](O)[C@H]2O[C@H]2C[C@](C)(N)[C@H](O)[C@H](C)O2)Oc2ccc(cc2Cl)[C@H]1O [VANCOMYCIN] | 2 |  |  | inactive | inactive | 2 | 6.7 | 8.01 |
